The source of these data is ChEMBL document CHEMBL1124009 (J Med Chem, 1988).

Usually IC50 stands for the midpoint of a concentration-inhibition curve. What is called inhibition is the percentage by which the read-out fell short of the control. A low value points to little suppression.

Molecules are shown by their SMILES. Positions of bridges follow the written chain, without caps; N, C: chain ends. Non-standard residues stand in square brackets, D forms with d. Residues, ends and D or L forms follow the SMILES beside them. Tic = O=C(O)[C@@H]1Cc2ccccc2CN1; dTic = O=C(O)[C@H]1Cc2ccccc2CN1; Pen = CC(C)(S)[C@H](N)C(=O)O

Assay [1] in a line: Ratio of selective binding affinity of mu receptor to that of somatostatin receptor.
Assay [2] has as its target Opioid receptors; mu & delta (Rattus norvegicus) (UniProt P33533+P33535). Put plainly: Ratio of selective binding affinity of mu receptor to that of delta opioid receptor. The class given is protein assay.
The target in another assay is Somatostatin receptor. Put plainly: Binding affinity in competition with [125I]- CGP-23996 in somatostatin receptor binding to rat brain membrane. Put shortly:
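Rat whole-brain membranes (adult male Sprague–Dawley) at 1.0% final tissue were incubated with 0.2 nM [125I]CGP 23,996 and analogues at 100–0.3 μM. Buffer was 50 mM Tris pH 7.4 with 2.0 mg/mL BSA, 20 μg/mL bacitracin and 5 mM MgCl2. Incubation ran 1 h at 37 °C and ended by rapid filtration through BSA-soaked GF/B filters.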

The species named for assay [3] is Cavia porcellus. Put plainly: Negative logarithm of antagonist concentration that requires doubling of agonist concentration to induce original agonist response. Conditions: read-out: pA2 (converted).
Assay [4] deals with Mu-type opioid receptor (Rattus norvegicus) (UniProt P33535). The experiment in a line: Percentage inhibition in competition with [3H]- CTOP in Opioid receptor mu 1 binding to rat brain membrane at 10000 nM.
The next assay addresses Mu-type opioid receptor (Rattus norvegicus, UniProt P33535). The experiment in a line: Binding affinity in competition with [3H]- CTOP in Opioid receptor mu 1 binding to rat brain membrane. Summed up: (§1)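 Brains (minus cerebellum) of male Sprague–Dawley rats (200–250 g) were homogenized, preincubated 30 min at 25 °C and centrifuged twice at 43000g. Homogenate at 0.5% final was incubated with 0.5 nM [3H]CTOP (μ) or 1.0 nM [3H]DPDPE (δ) in 50 mM Tris-HCl pH 7.4 with 5 mM MgCl2, BSA 1 mg/mL and 100 μM PMSF, 120 min at 25 °C, in duplicate. Nonspecific binding was taken with 1 μM naloxone; bound label was filtered and scintillation counted; curves were fit by nonlinear least squares.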

For assay [5], the target named is Delta-type opioid receptor (Rattus norvegicus, UniProt P33533). Put plainly: Binding affinity in competition with [3H]- DPDPE in Opioid receptor delta 1 binding to rat brain membrane. Summed up: as §1
The species named for assay [6] is Cavia porcellus. The experiment in a line: Intrinsic agonist activity in guinea Pig Ileum (GPI) was determined. Format: functional. The following applies: filed as agonist. Put shortly: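 Longitudinal muscle–myenteric plexus strips of ileum from male Hartley guinea pigs (200–500 g) sat in Krebs–bicarbonate at 37 °C under 95% O2/5% CO2 at 1 g tension. Strips were field-stimulated at 0.1 Hz with 0.4-ms supramaximal pulses, and isometric twitches were recorded. Agonist action was taken as twitch inhibition. pA2 came from PL017 (μ agonist) dose–response curves without and with several antagonist concentrations.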

For assay [7], the target named is Mu-type opioid receptor (Rattus norvegicus) (UniProt P33535). The experiment in a line: Binding affinity of compound in competition with [3H]- CTOP in Opioid receptor mu 1 binding to rat brain membrane at 10000 nM.

Sequence of Opioid receptors; mu & delta (Rattus norvegicus) (P33533 whole entry, looked up): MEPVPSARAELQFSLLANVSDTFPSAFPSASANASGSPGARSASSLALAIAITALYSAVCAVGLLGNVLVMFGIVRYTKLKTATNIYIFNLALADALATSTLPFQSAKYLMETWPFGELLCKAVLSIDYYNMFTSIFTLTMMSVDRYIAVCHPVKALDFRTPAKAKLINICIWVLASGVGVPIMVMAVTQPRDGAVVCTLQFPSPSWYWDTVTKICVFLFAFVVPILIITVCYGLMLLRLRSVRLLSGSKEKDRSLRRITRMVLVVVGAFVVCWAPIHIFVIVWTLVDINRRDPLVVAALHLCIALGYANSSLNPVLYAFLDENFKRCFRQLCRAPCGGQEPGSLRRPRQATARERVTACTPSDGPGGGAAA
Sequence of Opioid receptors; mu & delta (Rattus norvegicus) (P33535 whole entry, looked up): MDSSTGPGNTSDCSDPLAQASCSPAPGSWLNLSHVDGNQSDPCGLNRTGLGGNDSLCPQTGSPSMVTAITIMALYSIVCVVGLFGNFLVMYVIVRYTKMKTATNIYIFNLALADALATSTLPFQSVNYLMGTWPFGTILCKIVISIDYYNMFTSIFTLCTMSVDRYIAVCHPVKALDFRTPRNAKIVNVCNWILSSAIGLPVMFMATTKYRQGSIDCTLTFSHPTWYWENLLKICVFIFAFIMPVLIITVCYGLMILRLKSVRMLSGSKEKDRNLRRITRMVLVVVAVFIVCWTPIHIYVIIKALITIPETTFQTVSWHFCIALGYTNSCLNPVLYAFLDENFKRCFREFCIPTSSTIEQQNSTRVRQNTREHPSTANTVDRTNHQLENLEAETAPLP
Sequence of Delta-type opioid receptor (P33533 whole entry): as the sequence (P33533 whole entry, looked up) above
Sequence of Mu-type opioid receptor (P33535 whole entry): as the sequence (P33535 whole entry, looked up) above
Sequence of Mu-type opioid receptor (Rattus norvegicus) (P33535 whole entry): as the sequence (P33535 whole entry, looked up) above

`C[C@@H](O)[C@H](NC(=O)[C@H]1NC(=O)[C@H]([C@@H](C)O)NC(=O)[C@H](CCCNC(=N)N)NC(=O)[C@@H](Cc2c[nH]c3ccccc23)NC(=O)[C@H](Cc2ccc(O)cc2)NC(=O)[C@@H](NC(=O)[C@H](N)Cc2ccccc2)CSSC1(C)C)C(N)=O`: the values for the Ratio in assay [1] and in [2] were 4020 and 2530, respectively. Further, the IC50 at Somatostatin receptor was 8452 nM. For the same compound, the Kb in the assay filed under Cavia porcellus [3] was 75.9 nM.
Take `C[C@@H](O)[C@H](NC(=O)[C@H]1NC(=O)[C@H](CC(N)=O)NC(=O)[C@H](Cc2ccc(O)cc2)NC(=O)[C@@H](NC(=O)[C@@H](N)Cc2ccccc2)CSSC1(C)C)C(N)=O`: the concentration for half-maximal inhibition (IC50) at Somatostatin receptor was greater than 100000 nM. The compound also registered an inhibition in assay [4] of 17%.
Take `C[C@@H](O)[C@H](NC(=O)[C@H]1NC(=O)[C@H]([C@@H](C)O)NC(=O)[C@H](CCCN)NC(=O)[C@@H](Cc2c[nH]c3ccccc23)NC(=O)[C@H](Cc2ccc(O)cc2)NC(=O)[C@@H](NC(=O)[C@H]2Cc3ccccc3CN2)CSSC1(C)C)C(N)=O`: the IC50 on Mu-type opioid receptor worked out at 1.4 nM; in assay [5], 16000 nM. Moreover, in the assay listed under Cavia porcellus [3], the Kb is 41.7 nM.
Consider `CC(C)[C@H](NC(=O)[C@H]1NC(=O)[C@H]([C@@H](C)O)NC(=O)[C@H](CCCCN)NC(=O)[C@H](Cc2c[nH]c3ccccc23)NC(=O)[C@H](Cc2ccc(O)cc2)NC(=O)[C@@H](NC(=O)[C@H]2Cc3ccccc3CN2)CSSC1(C)C)C(N)=O`, for which the Ratio in assay [1] worked out at 43; in assay [2], 46. At Somatostatin receptor, the IC50 is 1992 nM.
For `C[C@@H](O)[C@H](NC(=O)[C@H]1NC(=O)[C@H]([C@@H](C)O)NC(=O)[C@H](CCCCN)NC(=O)[C@@H](Cc2c[nH]c3ccccc23)NC(=O)[C@H](Cc2ccc(O)cc2)NC(=O)[C@@H](NC(=O)[C@H](N)Cc2ccccc2)CSSC1(C)C)C(N)=O`, the IC50 in assay [5] amounted to 1150 nM. Also, in the assay listed under Cavia porcellus [3], the Kb was 79.4 nM.
Take `C[C@@H](O)[C@@H]1NC(=O)[C@H](CCCN)NC(=O)C(Cc2c[nH]c3ccccc23)NC(=O)[C@H](Cc2ccc(O)cc2)NC(=O)[C@@H](NC(=O)[C@H](N)Cc2ccccc2)CSSC(C)(C)[C@@H](C(N)=O)NC1=O` (stereo in doubt): the Ratio in [1] is 253; in assay [2] it was greater than 53.
For `C[C@@H](O)[C@H](NC(=O)[C@H]1NC(=O)[C@H](CCCCN)NC(=O)C(Cc2c[nH]c3ccccc23)NC(=O)[C@@H](Cc2ccc(O)cc2)NC(=O)[C@@H](NC(=O)[C@H]2Cc3ccccc3CN2)CSSC1(C)C)C(N)=O` (stereo in doubt), the Ratio in assay [1] was 1.5; in assay [2], greater than 1.
Turning to `C[C@@H](O)[C@H](NC(=O)[C@H]1NC(=O)[C@H]([C@@H](C)O)NC(=O)[C@H](CCCCN)NC(=O)C(Cc2c[nH]c3ccccc23)NC(=O)[C@H](Cc2ccc(O)cc2)NC(=O)[C@@H](NC(=O)C(N)Cc2c[nH]c3ccccc23)CSSC1(C)C)C(N)=O` (stereo in doubt), the Ratio in [1] was 254; in [2], greater than 1590. Besides, the Activity result in the assay filed under Cavia porcellus [6] is “Agonist”.
In the case of `C[C@@H](O)[C@@H]1NC(=O)[C@H](CCCCN)NC(=O)C(Cc2c[nH]c3ccccc23)NC(=O)[C@H](Cc2ccc(O)cc2)NC(=O)[C@@H](NC(=O)[C@H](N)Cc2ccccc2)CSSC(C)(C)[C@@H](C(=O)N[C@@H](CO)C(N)=O)NC1=O` (stereo in doubt) [listing 1 of 2 here], the IC50 at Mu-type opioid receptor is 20 nM; in assay [5] it was greater than 10000 nM. The Kb in the assay listed under Cavia porcellus [3] is 575 nM.
For the compound `C[C@@H](O)[C@H](NC(=O)[C@H]1NC(=O)[C@H]([C@@H](C)O)NC(=O)[C@H](CCCN)NC(=O)C(Cc2c[nH]c3ccccc23)NC(=O)[C@@H](Cc2ccc(O)cc2)NC(=O)[C@@H](NC(=O)[C@H]2Cc3ccccc3CN2C(=O)CN)CSSC1(C)C)C(N)=O` (stereo in doubt), the Ratio came out at 70 in assay [1] and 19 in assay [2].
In the case of `CC(C)[C@H](NC(=O)[C@H]1NC(=O)[C@H]([C@@H](C)O)NC(=O)[C@H](CCCCN)NC(=O)[C@@H](Cc2c[nH]c3ccccc23)NC(=O)[C@H](Cc2ccc(O)cc2)NC(=O)[C@@H](NC(=O)[C@H]2Cc3ccccc3CN2)CSSC1(C)C)C(N)=O`, the IC50 at Mu-type opioid receptor is 46 nM; in assay [5], 2120 nM. Moreover, the Kb in the assay filed under Cavia porcellus [3] was 257 nM.
Consider `C[C@@H](O)[C@H](NC(=O)[C@H]1NC(=O)[C@H]([C@@H](C)O)NC(=O)[C@H](CCCN=C(N)N)NC(=O)[C@H](Cc2c[nH]c3ccccc23)NC(=O)[C@H](Cc2ccc(O)cc2)NC(=O)[C@@H](NC(=O)[C@@H]2Cc3ccccc3CN2)CSSC1(C)C)C(N)=O` (H-[Tic]CYWRT[Pen]T-NH2; disulfide 2-7), for which the Ratio was determined as 28600 in assay [1] and 1060 in assay [2]. At Somatostatin receptor, the IC50 worked out at 34336 nM.
For `C[C@@H](O)[C@H](NC(=O)[C@H]1NC(=O)[C@H]([C@@H](C)O)NC(=O)[C@H](CCCCN)NC(=O)[C@H](Cc2c[nH]c3ccccc23)NC(=O)[C@H](Cc2ccc(O)cc2)NC(=O)[C@@H](NC(=O)[C@@H](N)Cc2ccccc2)CSSC1(C)C)C(N)=O`, the Ratio in assay [1] worked out at 395; in assay [2] it was 312. At Somatostatin receptor, the IC50 came out at 1462 nM.
In the case of `C[C@@H](O)[C@H](NC(=O)[C@H]1NC(=O)[C@H]([C@@H](C)O)NC(=O)[C@H](CCCN=C(N)N)NC(=O)[C@@H](Cc2c[nH]c3ccccc23)NC(=O)[C@H](Cc2ccc(O)cc2)NC(=O)[C@@H](NC(=O)[C@H]2Cc3ccccc3CN2)CSSC1(C)C)C(N)=O` (H-[dTic]CY[dW]RT[Pen]T-NH2; disulfide 2-7), the IC50 at Mu-type opioid receptor is 1.2 nM; in assay [5] it was 1270 nM. Besides, the Kb in the assay filed under Cavia porcellus [3] was 2.04 nM.
The corresponding values for `C[C@@H](O)[C@H](NC(=O)[C@H]1NC(=O)[C@H]([C@@H](C)O)NC(=O)[C@H](CCCCN)NC(=O)C(Cc2c[nH]c3ccccc23)NC(=O)[C@@H](Cc2ccc(O)cc2)NC(=O)[C@@H](NC(=O)[C@H]2Cc3ccccc3CN2)CSSC1(C)C)C(N)=O` (stereo in doubt) [listing 1 of 2 here] are 1.2 nM, 9320 nM and 7.94 nM.
Take `C[C@@H](O)[C@@H]1NC(=O)[C@H](CCCCN)NC(=O)C(Cc2c[nH]c3ccccc23)NC(=O)[C@H](Cc2ccc(O)cc2)NC(=O)[C@@H](NC(=O)[C@H]2Cc3ccccc3CN2)CSSC(C)(C)[C@@H](C(=O)N[C@@H](CO)C(N)=O)NC1=O` (stereo in doubt): the Ratio in assay [1] turned out to be 192; in assay [2], 491.
The like results for `C[C@@H](O)[C@@H]1NC(=O)[C@H](CCCCN)NC(=O)C(Cc2c[nH]c3ccccc23)NC(=O)[C@H](Cc2ccc(O)cc2)NC(=O)[C@@H](NC(=O)[C@H](N)Cc2ccccc2)CSSC(C)(C)[C@@H](C(=O)N[C@@H](CC(=O)O)C(N)=O)NC1=O` (stereo in doubt) were, in that order, 2.4 and greater than 2.9.
The corresponding values for `CN[C@H](Cc1ccccc1)C(=O)N[C@H]1CSSC(C)(C)[C@@H](C(=O)N[C@H](C(N)=O)[C@@H](C)O)NC(=O)[C@H]([C@@H](C)O)NC(=O)[C@H](CCCN)NC(=O)C(Cc2c[nH]c3ccccc23)NC(=O)[C@H](Cc2ccc(O)cc2)NC1=O` (stereo in doubt) are 28 and greater than 35.
As for `C[C@@H](O)[C@H](NC(=O)[C@@H]1NC(=O)[C@H](CCCCN)NC(=O)C(Cc2c[nH]c3ccccc23)NC(=O)[C@H](Cc2ccc(O)cc2)NC(=O)[C@@H](NC(=O)[C@@H](N)Cc2ccccc2)CSSC1(C)C)C(N)=O` (stereo in doubt), the inhibition in assay [7] came to 18%.
With `C[C@@H](O)[C@@H]1NC(=O)[C@H](CCCCN)NC(=O)C(Cc2c[nH]c3ccccc23)NC(=O)[C@H](Cc2ccc(O)cc2)NC(=O)[C@@H](NC(=O)[C@H](N)Cc2ccccc2)CSSC(C)(C)[C@@H](C(=O)N[C@@H](CC(N)=O)C(N)=O)NC1=O` (stereo in doubt), the Ratio is 6.3 in assay [1] and greater than 77 in assay [2].
In the case of `C[C@@H](O)[C@H](NC(=O)[C@H]1NC(=O)[C@H](CC(N)=O)NC(=O)[C@H](Cc2ccccc2)NC(=O)[C@@H](NC(=O)[C@@H](N)Cc2ccc(O)cc2)CSSC1(C)C)C(N)=O`, the Ratio in [1] and in assay [2] was greater than 1.3 in each case. Also, the IC50 entry at Somatostatin receptor was “>= 10000 nM”.
As to `C[C@@H](O)[C@H](NC(=O)[C@H]1NC(=O)[C@H]([C@@H](C)O)NC(=O)[C@H](CCCCN)NC(=O)C(Cc2c[nH]c3ccccc23)NC(=O)[C@@H](Cc2ccc(O)cc2)NC(=O)[C@@H](NC(=O)[C@H]2Cc3ccccc3CN2)CSSC1(C)C)C(N)=O` (stereo in doubt) [listing 2 of 2 here], the Ratio in assay [1] was 791; in assay [2], 7770.
As to `C[C@@H](O)[C@@H]1NC(=O)[C@H](CCCCN)NC(=O)C(Cc2c[nH]c3ccccc23)NC(=O)[C@H](Cc2ccc(O)cc2)NC(=O)[C@@H](NC(=O)[C@H](N)Cc2ccccc2)CSSC(C)(C)[C@@H](C(=O)N[C@@H](CO)C(N)=O)NC1=O` (stereo in doubt) [listing 2 of 2 here], the Ratio was 94 in assay [1] and greater than 490 in assay [2].
